In article PMC9055986 (RSC Advances, 2020):

Legend:
[1] = test system: MCF-7 cells; assay: Cell cycle analysis; assay type: cell-based; conditions: for cell cycle arrest: MCF-7 cell line, in words; for DNA content% % G0–G1 / DNA content% % G2–M / DNA content% % Pre G1 / DNA content% % S: MCF-7 cells, 10 μg mL^−1, 24 h
[2] = biological target: PARP-1 (Homo sapiens, UniProt P09874); assay: In vitro PARP-1 inhibitory assay; assay type: biochemical; conditions: IC50 (nM), in vitro inhibitory activity against PARP-1; mean ± S.E.M., n = 3
Sequence of PARP-1 (P09874 whole entry): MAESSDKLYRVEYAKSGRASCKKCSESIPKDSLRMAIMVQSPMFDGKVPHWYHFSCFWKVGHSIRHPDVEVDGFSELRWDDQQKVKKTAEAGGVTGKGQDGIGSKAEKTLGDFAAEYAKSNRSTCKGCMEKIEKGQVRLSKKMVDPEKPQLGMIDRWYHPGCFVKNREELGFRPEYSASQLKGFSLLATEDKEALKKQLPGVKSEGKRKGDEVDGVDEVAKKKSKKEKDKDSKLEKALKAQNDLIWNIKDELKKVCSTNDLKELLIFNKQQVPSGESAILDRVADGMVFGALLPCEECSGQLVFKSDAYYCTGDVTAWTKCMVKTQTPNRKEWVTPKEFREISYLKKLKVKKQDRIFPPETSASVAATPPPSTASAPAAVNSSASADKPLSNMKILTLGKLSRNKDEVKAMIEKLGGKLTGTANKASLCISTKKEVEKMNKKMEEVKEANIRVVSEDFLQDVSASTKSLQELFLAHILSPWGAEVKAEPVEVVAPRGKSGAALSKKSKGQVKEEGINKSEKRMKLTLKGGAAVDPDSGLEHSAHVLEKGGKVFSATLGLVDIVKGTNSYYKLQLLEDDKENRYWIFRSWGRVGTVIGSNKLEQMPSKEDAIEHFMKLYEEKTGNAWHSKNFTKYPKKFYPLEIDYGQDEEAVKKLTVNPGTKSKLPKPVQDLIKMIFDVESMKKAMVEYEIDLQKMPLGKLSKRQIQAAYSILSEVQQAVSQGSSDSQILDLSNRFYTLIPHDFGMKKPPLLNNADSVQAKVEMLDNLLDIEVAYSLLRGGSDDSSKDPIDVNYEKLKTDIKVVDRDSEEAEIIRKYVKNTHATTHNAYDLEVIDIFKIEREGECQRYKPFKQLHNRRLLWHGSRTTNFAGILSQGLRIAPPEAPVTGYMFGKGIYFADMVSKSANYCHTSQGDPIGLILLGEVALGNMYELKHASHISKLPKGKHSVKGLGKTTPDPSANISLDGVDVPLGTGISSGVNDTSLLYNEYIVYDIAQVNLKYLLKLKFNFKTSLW

[3] = test system: MCF-7 cells; assay: Annexin V-FITC apoptosis assay; assay type: cell-based; conditions: 2.5 μM, 24 h, Annexin V and PI double staining
In short: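 MCF-7 cells exposed to test compound (2.5 μM) for 24 h, then double-stained with Annexin V-FITC and propidium iodide. Stained cells were detected by flow cytometry, and the percentage of apoptotic cells was determined.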

Row | IC50 [2] | SMILES | cell cycle arrest [1] | DNA content% % G0–G1 [1] | DNA content% % G2–M [1] | DNA content% % Pre G1 [1] | DNA content% % S [1] | Apoptosis Total [3]
1 | 27.9 ± 3.45 nM | NS(=O)(=O)c1ccc(NC(=O)CNNc2nc3ccccc3c(=O)n2-c2ccccc2)cc1 [Compound 12c, 2-(2-(4-Oxo-3-phenyl-3,4-dihydroquinazolin-2-yl)hydrazinyl)-N-(4-sulfamoylphenyl)-acetamide] | cell growth arrest at the G2/M phase | 43.28% | 23.49% | 19.31% | 33.23% | –
2 | 45.6 ± 2.86 nM | COc1ccccc1C=NNc1nc2ccccc2c(=O)n1-c1ccccc1 [Compound 13c, 2-(2-(2-Methoxybenzylidene)hydrazinyl)-3-phenylquinazolin-4(3H)-one] | – | – | – | – | – | –
3 | 56 ± 2.95 nM | COC(=O)c1ccc(NC(=O)Cn2c(=S)n(-c3ccccc3)c(=O)c3ccccc32)cc1 [Compound 6a, Methyl 4-(2-(4-oxo-3-phenyl-2-thioxo-3,4-dihydroquinazolin-1(2H)-yl)acetamido)benzoate] | – | – | – | – | – | –
4 | – | CN[C@@H]1C[C@H]2O[C@@](C)([C@@H]1OC)n1c3ccccc3c3c4c(c5c6ccccc6n2c5c31)C(=O)NC4 [Stauroporine, reference compound] | – | 37.19% | 36.59% | – | 26.22% | 31.74%
5 | 44.2 ± 3.12 nM | O=c1c2ccccc2nc(NN=Cc2ccc(O)cc2)n1-c1ccccc1 [Compound 13b, 2-(2-(4-Hydroxybenzylidene)hydrazinyl)-3-phenylquinazolin-4(3H)-one] | – | – | – | – | – | –
6 | 32.5 ± 2.64 nM | COc1ccc(-c2cc(-c3ccc(NC(=O)CSc4nc5ccccc5c(=O)n4-c4ccccc4)cc3)nc(N)c2C#N)cc1 [Compound 8a, N-(4-(6-Amino-5-cyano-4-(4-methoxyphenyl)pyridin-2-yl)phenyl)-2-((4-oxo-3-phenyl-3,4-dihydroquinazolin-2-yl)thio)acetamide] | – | – | – | – | – | –
7 | 39.1 ± 3.89 nM | COC(=O)c1ccc(NC(=O)CNNc2nc3ccccc3c(=O)n2-c2ccccc2)cc1 [Compound 12a, Methyl 4-(2-(2-(4-oxo-3-phenyl-3,4-dihydroquinazolin-2-yl)hydrazinyl)acetamido)benzoate] | cell growth arrest at the G2/M phase | 38.51% | 38.06% | 26.55% | 23.43% | –
8 | 64.7 ± 3.38 nM | CC(=O)c1ccc(NC(=O)Cn2c(=S)n(-c3ccccc3)c(=O)c3ccccc32)cc1 [Compound 6b, N-(4-Acetylphenyl)-2-(4-oxo-3-phenyl-2-thioxo-3,4-dihydroquinazolin-1(2H)-yl)acetamide] | – | – | – | – | – | –
